Common to all, as to format: functional
For experiment [1], the system named is Pseudomonas aeruginosa. As to the kind of experiment: Antibacterial activity against Pseudomonas aeruginosa PAO1 assessed as log reduction of bacterial count at 50 ug/ml by rotating disk reactor method.
The test system of experiment [2] is Pseudomonas aeruginosa. Briefly: Antibacterial activity against Pseudomonas aeruginosa PAO1 assessed as log reduction of bacterial count at 50 ug/ml by CDC biofilm reactor method. The procedure, abridged: (§1)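 CDC-type biofilm reactor with PAO1 on polystyrene coupons, grown 24 h batch then 24 h continuous flow. Medium was fed at 13 ml/min, giving ~27 min residence. Coupon treatments, inoculum, medium and analysis matched the rotating disk runs: sonication, plate counts, log10 CFU/cm2, and log reduction against untreated control.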

For experiment [3], the system named is Pseudomonas aeruginosa. As to the kind of experiment: Antibacterial activity against Pseudomonas aeruginosa PAO1.
Experiment [4] concerns Pseudomonas aeruginosa. Briefly: Antibacterial activity against Pseudomonas aeruginosa PAO1 assessed as log reduction of bacterial count at 100 ug/ml by rotating disk reactor method. The procedure, abridged: (§2)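 Rotating disk reactor (~200 rpm, 180 ml, 60-min residence, ca. 26°C) with polystyrene coupons and P. aeruginosa PAO1 inoculated per ASTM E-2196-02. Biofilms were grown 24 h in batch, then 24 h under flow. Compound was added to ~100 µg/ml final (ethanol or DMSO vehicle) for 24 h in batch. Coupons then received 100 µg/ml tobramycin or PBS for 2 h at room temperature. LR = negative-control mean log10 CFU/cm2 minus treated mean, three coupons per set.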

The test system of experiment [5] is Pseudomonas aeruginosa. As to the kind of experiment: Antibacterial activity against Pseudomonas aeruginosa PAO1 assessed as log reduction of bacterial count at 10 ug/ml by rotating disk reactor method.
The subject of experiment [6] is Pseudomonas aeruginosa. As to the kind of experiment: Antibacterial activity against Pseudomonas aeruginosa PAO1 assessed as log reduction of bacterial count by rotating disk reactor method. A digest of the protocol:
as §2

For experiment [7], the system named is Pseudomonas aeruginosa. Briefly: Antibacterial activity against Pseudomonas aeruginosa PAO1 assessed as log reduction of bacterial count at 100 ug/ml by CDC biofilm reactor method. A digest of the protocol:
as §1

SMILES strings stand for the structures.

On to `C[C@H]1[C@H](C)CC[C@]2(C(=O)O)CC[C@]3(C)C(=CC[C@@H]4[C@@]5(C)C[C@@H](O)[C@H](O)[C@@](C)(CO)[C@@H]5CC[C@]43C)[C@H]12` [ASIATIC ACID], for which the Activity with Pseudomonas aeruginosa [1] was found to be 0.12; in the experiment with Pseudomonas aeruginosa [2], 0.8; with Pseudomonas aeruginosa [4], 0.19; in the experiment with Pseudomonas aeruginosa [5], 0.14. Also, the minimal inhibitory concentration (MIC) – broadly, the lowest concentration found to suppress growth – in the experiment on Pseudomonas aeruginosa [3] was no less than 128 µg/mL.

`O=C(O)c1cn(C2CC2)c2cc(N3CCNCC3)c(F)cc2c1=O` [CIPROFLOXACIN] yielded an MIC in the experiment on Pseudomonas aeruginosa [3] of no less than 1 µg/mL. In addition, the Activity with Pseudomonas aeruginosa [6] is given as -0.29.

Take `C[C@H]1[C@H](C)CC[C@]2(C(=O)O)CC[C@]3(C)C(=CC[C@@H]4[C@@]5(C)C[C@@H](O)[C@H](O)C(C)(C)[C@@H]5CC[C@]43C)[C@H]12` [COROSOLIC ACID]: the Activity is -0.04 in the experiment on Pseudomonas aeruginosa [1], 0.02 with Pseudomonas aeruginosa [4] and 0.7 in the experiment on Pseudomonas aeruginosa [7]. The MIC with Pseudomonas aeruginosa [3] is greater than 128 µg/mL.

As for `NC[C@H]1O[C@H](O[C@H]2[C@H](O)[C@@H](O[C@H]3O[C@H](CO)[C@@H](O)[C@H](N)[C@H]3O)[C@H](N)C[C@@H]2N)[C@H](N)C[C@@H]1O` [TOBRAMYCIN], the Activity with Pseudomonas aeruginosa [1] is on record as 0.78; in the experiment with Pseudomonas aeruginosa [4], 1.36; in the experiment with Pseudomonas aeruginosa [5] it was 1.51; in the experiment with Pseudomonas aeruginosa [6], 0.4.

Source of the values: ChEMBL document CHEMBL1145499, “Asiatic acid and corosolic acid enhance the susceptibility of Pseudomonas aeruginosa biofilms to tobramycin” (2007).
